{"source": "ChEMBL document CHEMBL1944532", "about": "“Synthesis and evaluation of anticancer activity of some novel 6-aryl-2-(p-sulfamylphenyl)-pyridazin-3(2H)-ones” (Eur J Med Chem, 2012)", "key": {"[1]": {"tested_on": "U-251", "test": "Antitumor activity against human U251 cells implanted in mouse dosed qd for 4 days by formazan dye-based hollow fiber assay", "assay_type": "functional, organism-based", "how_it_was_run": "(§1)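 Cells grown inside polyvinylidene fluoride hollow fibers; each line implanted into both intraperitoneal and subcutaneous compartments in mice. Compound given ip at two doses on a QD x 4 schedule. Fibers then recovered and viable cell mass measured by formazan dye conversion. Scored 2 per dose giving ≥50% reduction in viable cell mass (%T/C 50).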"}, "[2]": {"tested_on": "LOX IMVI", "test": "Cytotoxicity against human LOXIMVI cells assessed as cell growth at 10 uM after 48 hrs by SRB assay", "assay_type": "functional", "conditions": "read-out: Activity", "how_it_was_run": "(§2)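 NCI primary single-dose screen at 10^-5 M against the full panel of about 60 human tumor cell lines. Cells were in RPMI-1640 with 5% fetal calf serum and 2 mM L-glutamine and preincubated 24 h. Compound was given in DMSO with 48 h exposure. Growth was estimated by sulforhodamine B protein assay.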"}, "[3]": {"tested_on": "U-251", "test": "Cytotoxicity against human U251 cells assessed as cell growth at 10 uM after 48 hrs by SRB assay", "assay_type": "functional", "conditions": "U-251, 48 h, read-out: Activity", "how_it_was_run": "(§3)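 NCI primary one-dose screen at 10^-5 M against the full panel of about 60 human tumour cell lines, run to the NCI Drug Evaluation Branch protocol.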"}, "[4]": {"tested_on": "NCI-H460", "test": "Cytotoxicity against human NCI-H460 cells assessed as cell growth at 10 uM after 48 hrs by SRB assay", "assay_type": "functional", "conditions": "NCI-H460, 48 h, read-out: Activity", "how_it_was_run": "as §2"}, "[5]": {"tested_on": "EKVX", "test": "Cytotoxicity against human EKVX cells assessed as cell growth at 10 uM after 48 hrs by SRB assay", "assay_type": "functional", "conditions": "read-out: Activity", "how_it_was_run": "(§4)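 NCI primary single-dose screen at 10^-5 M against the ~60 human tumour cell line panel. Cells grown in RPMI-1640 with 5% fetal calf serum and 2 mM L-glutamine and pre-incubated 24 h before compound addition. Compound added from DMSO solution with 48 h exposure. Growth read by sulforhodamine B protein staining.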"}, "[6]": {"tested_on": "MDA-MB-468", "test": "Cytotoxicity against human MDA-MB-468 cells after 48 hrs by SRB assay", "assay_type": "functional", "conditions": "MDA-MB-468, 48 h", "how_it_was_run": "(§5)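 NCI five-dose screen on the ~60-line human tumor panel. Cells grown in RPMI-1640 with 5% fetal calf serum and 2 mM L-glutamine, seeded at line-dependent density and preincubated 24 h. Compound added from DMSO at 10-fold dilutions from 10^-4 to 10^-8 M, continuous exposure 48 h. Growth read by sulforhodamine B protein stain. GI50, TGI and LC50 derived per line.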"}, "[7]": {"tested_on": "IGROV-1", "test": "Cytotoxicity against human IGROV1 cells assessed as cell growth at 10 uM after 48 hrs by SRB assay", "assay_type": "functional", "conditions": "IGROV-1, 48 h, read-out: Activity", "how_it_was_run": "as §4"}, "[8]": {"tested_on": "HCT-15", "test": "Cytotoxicity against human HCT15 cells assessed as cell growth at 10 uM after 48 hrs by SRB assay", "assay_type": "functional", "conditions": "HCT-15, 48 h, read-out: Activity", "how_it_was_run": "as §4"}, "[9]": {"tested_on": "OVCAR-4", "test": "Cytotoxicity against human OVCAR4 cells after 48 hrs by SRB assay", "assay_type": "functional", "conditions": "OVCAR-4, 48 h", "how_it_was_run": "as §5"}, "[10]": {"tested_on": "NCI-H460", "test": "Cytotoxicity against human NCI-H460 cells after 48 hrs by SRB assay", "assay_type": "functional", "conditions": "NCI-H460, 48 h", "how_it_was_run": "as §5"}, "[11]": {"tested_on": "CAKI-1", "test": "Cytotoxicity against human Caki1 cells assessed as cell growth at 10 uM after 48 hrs by SRB assay", "assay_type": "functional", "conditions": "CAKI-1, 48 h, read-out: Activity", "how_it_was_run": "as §4"}, "[12]": {"tested_on": "SW-620", "test": "Cytotoxicity against human SW620 cells assessed as cell growth at 10 uM after 48 hrs by SRB assay", "assay_type": "functional", "conditions": "SW-620, 48 h, read-out: Activity", "how_it_was_run": "as §3"}, "[13]": {"tested_on": "UACC-62", "test": "Cytotoxicity against human UACC62 cells after 48 hrs by SRB assay", "assay_type": "functional", "conditions": "UACC-62, 48 h", "how_it_was_run": "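NCI 60-cell-line five-dose screen. Cells were grown in 1640 medium with 5% fetal calf serum and 2 mM L-glutamine, with inoculum density set by cell line, and pre-incubated 24 h. Compound in DMSO was added at 10^-4 to 10^-8 M (10-fold steps) with 48 h continuous exposure. Growth was read by SRB protein assay, and GI50, TGI and LC50 were derived from dose-response.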"}, "[14]": {"tested_on": "MDA-MB-231", "test": "Antitumor activity against human MDA-MB-231 cells implanted in mouse dosed qd for 4 days by formazan dye-based hollow fiber assay", "assay_type": "functional, organism-based", "how_it_was_run": "as §1"}, "[15]": {"tested_on": "NCI-H322M", "test": "Cytotoxicity against human NCI-H322M cells after 48 hrs by SRB assay", "assay_type": "functional", "how_it_was_run": "as §5"}, "[16]": {"tested_on": "OVCAR-3", "test": "Cytotoxicity against human OVCAR3 cells assessed as cell growth at 10 uM after 48 hrs by SRB assay", "assay_type": "functional", "conditions": "OVCAR-3, 48 h, read-out: Activity", "how_it_was_run": "as §2"}, "[17]": {"tested_on": "NCI-H322M", "test": "Cytotoxicity against human NCI-H322M cells assessed as cell growth at 10 uM after 48 hrs by SRB assay", "assay_type": "functional", "conditions": "read-out: Activity", "how_it_was_run": "as §2"}, "[18]": {"tested_on": "OVCAR-4", "test": "Cytotoxicity against human OVCAR4 cells assessed as cell growth at 10 uM after 48 hrs by SRB assay", "assay_type": "functional", "conditions": "OVCAR-4, 48 h, read-out: Activity", "how_it_was_run": "as §2"}}, "note": "Calls of active or inactive are those of the source. The rule behind the calls is not given here.", "data": [{"smiles": "CCc1ccc(-c2ccc(=O)n(-c3ccc(S(N)(=O)=O)cc3)n2)cc1", "values": [{"measurement": "Activity", "setting": "[1]", "value": "inactive"}, {"measurement": "growth at 10 µM", "setting": "[2]", "value": 55.1, "unit": "%"}, {"measurement": "growth at 10 µM", "setting": "[3]", "value": 35, "unit": "%"}, {"measurement": "growth at 10 µM", "setting": "[4]", "value": 12.6, "unit": "%"}, {"measurement": "growth at 10 µM", "setting": "[5]", "value": 69.1, "unit": "%"}, {"measurement": "LC50", "setting": "[6]", "value": "> 100", "unit": "µM"}, {"measurement": "GI50", "setting": "[6]; read-out: GI50", "value": 3.18, "unit": "µM"}, {"measurement": "GI50", "setting": "[6]; read-out: pGI50 (converted)", "value": 3.16, "unit": "µM"}, {"measurement": "TGI", "setting": "[6]; read-out: pTGI", "value": "> 100", "unit": "µM"}, {"measurement": "growth at 10 µM", "setting": "[7]", "value": -5.72, "unit": "%"}, {"measurement": "growth at 10 µM", "setting": "[8]", "value": 29.7, "unit": "%"}, {"measurement": "LC50", "setting": "[9]", "value": "> 100", "unit": "µM"}, {"measurement": "GI50", "setting": "[9]; read-out: GI50", "value": "> 100", "unit": "µM"}, {"measurement": "GI50", "setting": "[9]; read-out: pGI50 (converted)", "value": "> 100", "unit": "µM"}, {"measurement": "TGI", "setting": "[9]; read-out: pTGI", "value": "> 100", "unit": "µM"}, {"measurement": "LC50", "setting": "[10]", "value": 63.1, "unit": "µM"}, {"measurement": "GI50", "setting": "[10]; read-out: GI50", "value": 0.438, "unit": "µM"}, {"measurement": "GI50", "setting": "[10]; read-out: pGI50 (converted)", "value": 0.437, "unit": "µM"}, {"measurement": "TGI", "setting": "[10]; read-out: pTGI (converted)", "value": 4.47, "unit": "µM"}, {"measurement": "growth at 10 µM", "setting": "[11]", "value": 36.6, "unit": "%"}, {"measurement": "growth at 10 µM", "setting": "[12]", "value": 35, "unit": "%"}, {"measurement": "LC50", "setting": "[13]", "value": "> 100", "unit": "µM"}, {"measurement": "GI50", "setting": "[13]; read-out: GI50", "value": 0.724, "unit": "µM"}, {"measurement": "GI50", "setting": "[13]; read-out: pGI50 (converted)", "value": 0.724, "unit": "µM"}, {"measurement": "TGI", "setting": "[13]; read-out: pTGI", "value": "> 100", "unit": "µM"}, {"measurement": "Activity", "setting": "[14]", "value": "inactive"}, {"measurement": "LC50", "setting": "[15]", "value": "> 100", "unit": "µM"}, {"measurement": "GI50", "setting": "[15]; read-out: GI50", "value": 14.3, "unit": "µM"}, {"measurement": "GI50", "setting": "[15]; read-out: pGI50 (converted)", "value": 14.1, "unit": "µM"}, {"measurement": "TGI", "setting": "[15]; read-out: pTGI (converted)", "value": 100, "unit": "µM"}, {"measurement": "growth at 10 µM", "setting": "[16]", "value": -56.8, "unit": "%"}, {"measurement": "growth at 10 µM", "setting": "[17]", "value": 115, "unit": "%"}, {"measurement": "growth at 10 µM", "setting": "[18]", "value": 74.5, "unit": "%"}]}]}
